The source made the active and inactive calls. The rule behind the calls is not given here.
Assays:
[1] = biological target: T1, Isochorismate synthase EntC (Escherichia coli K-12, UniProt P0AEJ2); assay: Inhibition of Escherichia coli K12 IS expressed in Escherichia coli BL21(DE3) by spectrophotometry
T1 sequence (P0AEJ2 whole entry): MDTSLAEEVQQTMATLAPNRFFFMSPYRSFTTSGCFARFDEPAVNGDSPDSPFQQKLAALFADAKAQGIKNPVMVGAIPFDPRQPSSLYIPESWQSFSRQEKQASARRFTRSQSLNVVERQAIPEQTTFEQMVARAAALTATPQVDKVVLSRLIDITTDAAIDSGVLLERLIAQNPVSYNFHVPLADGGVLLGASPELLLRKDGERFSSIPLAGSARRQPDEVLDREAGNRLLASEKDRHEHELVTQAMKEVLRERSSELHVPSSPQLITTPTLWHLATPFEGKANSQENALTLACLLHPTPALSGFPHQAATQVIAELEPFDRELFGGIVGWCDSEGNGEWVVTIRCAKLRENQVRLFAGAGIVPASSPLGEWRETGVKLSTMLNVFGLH
How it was run: (§1)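 Isochorismate synthase EntC (His-tagged, pET28a, BL21(DE3)) at 75 nM, coupled to excess EntB (2 μM) and 2 units LDH. Read-out was NADH oxidation at 340 nm, 25 °C. Buffer: 50 mM triethanolamine pH 7.8, 1 mM MgCl2 (saturating), 100 μM NADH. Inhibitor ranged 10 μM–8 mM; chorismate ranged 0.5–5 KM. Ki versus chorismate came from initial rates.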

[2] = biological target: T2, Isochorismate synthase EntC (Escherichia coli K-12) (UniProt P0AEJ2); assay: Noncompetitive inhibition of Escherichia coli K12 IS expressed in Escherichia coli BL21(DE3) by double reciprocal plot in presence of cofactor Mg2+
T2 sequence (whole entry): T1 sequence (P0AEJ2 whole entry)
How it was run: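 IS (75 nM) in an EntB/LDH coupled assay, with NADH loss read at 340 nm, 25 °C. Buffer: 50 mM triethanolamine pH 7.8, 100 μM NADH. Chorismate was held saturating at 200 μM while Mg2+ was varied 5–500 μM. Inhibitor ranged 10 μM–8 mM; the inhibition pattern came from initial rates.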

[3] = biological target: T3, Anthranilate synthase component 1 (Salmonella typhimurium (strain LT2 / SGSC1412 / ATCC 700720)) (UniProt P00898); assay: Noncompetitive inhibition of Salmonella Typhimurium anthranilate synthase trpE expressed in Escherichia coli BL21(DE3) using chorismate as substrate by double reciprocal plot; settings: Salmonella enterica subsp. enterica serovar Typhimurium
T3 sequence (whole entry): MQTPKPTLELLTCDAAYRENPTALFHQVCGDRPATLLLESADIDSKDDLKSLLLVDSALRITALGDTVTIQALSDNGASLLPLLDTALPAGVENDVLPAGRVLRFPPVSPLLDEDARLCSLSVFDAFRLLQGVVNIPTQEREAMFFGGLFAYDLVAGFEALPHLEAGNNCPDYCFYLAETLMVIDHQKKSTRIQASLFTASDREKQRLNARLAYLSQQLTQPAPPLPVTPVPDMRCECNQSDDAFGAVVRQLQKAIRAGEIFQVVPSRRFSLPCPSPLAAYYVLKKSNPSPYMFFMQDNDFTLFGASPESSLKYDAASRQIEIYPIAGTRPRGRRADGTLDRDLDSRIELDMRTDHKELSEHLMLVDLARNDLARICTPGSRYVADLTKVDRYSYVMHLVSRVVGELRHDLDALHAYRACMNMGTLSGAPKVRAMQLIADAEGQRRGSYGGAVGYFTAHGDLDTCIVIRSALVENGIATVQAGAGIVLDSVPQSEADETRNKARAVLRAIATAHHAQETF
How it was run: (§2)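 S. typhimurium anthranilate synthase partial complex (TrpE2TrpG2), 2.2 nM, in a fluorescence assay read at 390 nm emission, 313 nm excitation, 25 °C. Buffer: 100 mM phosphate pH 7.0, 20 mM L-glutamine, 5 mM MgCl2 (saturating). Reactions were started with enzyme. Inhibitor ranged 10 μM–8 mM; chorismate ranged 0.5–5 KM. Ki versus chorismate came from initial rates.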

[4] = biological target: T2, Isochorismate synthase EntC (Escherichia coli K-12); assay: Competitive inhibition of Escherichia coli K12 IS expressed in Escherichia coli BL21(DE3) using chorismate as substrate by double reciprocal plot; how it was run: as §1
[5] = biological target: T4, Anthranilate synthase component 1 (Salmonella typhimurium (strain LT2 / SGSC1412 / ATCC 700720), UniProt P00898); assay: Inhibition of Salmonella Typhimurium anthranilate synthase trpE:trpD […] coexpressing stop codon in trpD gene for encoding aminotransferase activity by spectrophotometry for enzyme-inhibitor complex; set-up: species or system Salmonella enterica subsp. enterica serovar Typhimurium
T4 sequence (P00898 whole entry): T3 sequence (whole entry)

[6] = biological target: Aminodeoxychorismate synthase component 1 PabB (Escherichia coli K-12) (UniProt P05041); assay: Noncompetitive inhibition of Escherichia coli K12 ADCS using chorismate as substrate by double reciprocal plot
Sequence of Aminodeoxychorismate synthase component 1 PabB (Escherichia coli K-12) (P05041 whole entry, looked up): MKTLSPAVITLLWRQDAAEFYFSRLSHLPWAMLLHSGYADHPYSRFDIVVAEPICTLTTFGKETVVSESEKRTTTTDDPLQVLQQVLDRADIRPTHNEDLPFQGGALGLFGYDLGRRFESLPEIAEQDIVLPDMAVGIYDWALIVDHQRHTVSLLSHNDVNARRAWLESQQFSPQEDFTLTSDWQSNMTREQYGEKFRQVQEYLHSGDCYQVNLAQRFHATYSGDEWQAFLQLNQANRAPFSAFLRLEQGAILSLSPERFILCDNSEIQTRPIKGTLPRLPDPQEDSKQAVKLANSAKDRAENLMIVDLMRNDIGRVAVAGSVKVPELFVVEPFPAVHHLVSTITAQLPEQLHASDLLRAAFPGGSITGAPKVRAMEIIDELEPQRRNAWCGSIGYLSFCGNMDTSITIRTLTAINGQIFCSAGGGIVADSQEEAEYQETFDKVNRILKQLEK

[7] = biological target: Aminodeoxychorismate synthase component 1 PabB (Escherichia coli K-12) (UniProt P05041); assay: Noncompetitive inhibition of Escherichia coli K12 ADCS by double reciprocal plot in presence of cofactor Mg2+
[8] = biological target: T3, Anthranilate synthase component 1 (Salmonella typhimurium (strain LT2 / SGSC1412 / ATCC 700720)); assay: Competitive inhibition of Salmonella Typhimurium anthranilate synthase trpE expressed in Escherichia coli BL21(DE3) by double reciprocal plot in presence of cofactor Mg2+; settings: Salmonella enterica subsp. enterica serovar Typhimurium
[9] = biological target: Aminodeoxychorismate synthase component 1 PabB (Escherichia coli K-12) (UniProt P05041); assay: Competitive inhibition of Escherichia coli K12 ADCS using chorismate as substrate by double reciprocal plot
[10] = biological target: T3, Anthranilate synthase component 1 (Salmonella typhimurium (strain LT2 / SGSC1412 / ATCC 700720)); assay: Mixed-type inhibition of Salmonella Typhimurium anthranilate synthase trpE expressed in Escherichia coli BL21(DE3) using chorismate as substrate by double reciprocal plot; settings: Salmonella enterica subsp. enterica serovar Typhimurium; how it was run: as §2
[11] = biological target: Aminodeoxychorismate synthase component 1 PabB (Escherichia coli K-12) (UniProt P05041); assay: Competitive inhibition of Escherichia coli K12 ADCS by double reciprocal plot in presence of cofactor Mg2+
[12] = biological target: Anthranilate synthase component 1 (Salmonella typhimurium (strain LT2 / SGSC1412 / ATCC 700720), UniProt P00898); assay: Inhibition of Salmonella Typhimurium anthranilate synthase trpE:trpD […] coexpressing stop codon in trpD gene for encoding aminotransferase activity by spectrophotometry for enzyme-substrate-inhibitor complex; set-up: species or system Salmonella enterica subsp. enterica serovar Typhimurium

| SMILES | Ki [1] [µM] | Activity [2] | Activity [3] | Activity [4] | Ki [5] [µM] | Activity [6] | Activity [7] | Activity [8] | Activity [9] | Activity [10] | Activity [11] | Ki [12] [µM] |
| --- | --- | --- | --- | --- | --- | --- | --- | --- | --- | --- | --- | --- |
| Cc1ccc(C(=O)N[C@@H](C)C(=O)N[C@@H](Cc2cccc(Cl)c2)C(N)=O)c([N+](=O)[O-])c1O | 500 | Active | Active | Active | 200 | Active | Active |  |  |  |  |  |
| Cc1ccc(C(=O)N[C@@H](CCCNC(=O)c2cccc(OCC(=O)O)c2)C(=O)N[C@@H](Cc2cccc(Cl)c2)C(N)=O)c([N+](=O)[O-])c1O | 360 | Active |  | Active | 41 |  |  | Active | Active |  |  |  |
| Cc1ccc(C(=O)N[C@@H](CCCCNC(=O)c2cccc(OCC(=O)O)c2)C(=O)N[C@@H](Cc2cccc(Cl)c2)C(N)=O)c([N+](=O)[O-])c1O | 210 | Active |  | Active | 20 |  |  | Active | Active | Active | Active | 54 |
| Cc1ccc(C(=O)N[C@@H](CSCCCNC(=O)c2cccc(OCC(=O)O)c2)C(=O)N[C@@H](Cc2cccc(Cl)c2)C(N)=O)c([N+](=O)[O-])c1O | 150 | Active |  | Active | 96 |  |  | Active | Active | Active | Active |  |
| Cc1ccc(C(=O)N[C@@H](CCCCN)C(=O)N[C@@H](Cc2cccc(Cl)c2)C(N)=O)c([N+](=O)[O-])c1O | 790 | Active |  | Active | 110 | Active | Active |  |  |  |  |  |
| CC(C(=O)N[C@@H](CCCNC(=O)c1cccc(OCC(=O)O)c1)C(=O)NCCc1cccc2c1oc1c(CCC(N)=O)cccc12)c1ccc([N+](=O)[O-])cc1 (stereo not given in full) | 190 | Active |  | Active | 250 |  |  | Active | Active | Active | Active | 110 |
| NC(=O)C1(NC(=O)[C@H](CCCNC(=O)c2cccc(OCC(=O)O)c2)NC(=O)c2ncccc2C(=O)c2ccccc2)CCCCC1 | 430 | Active |  | Active | 490 |  |  | Active | Active | Active | Active | 1080 |
| Cc1ccc(C(=O)N[C@@H](CCCNC(=O)c2cccc(OCC(=O)O)c2)C(=O)N[C@@H](Cc2ccc(C#N)cc2)C(N)=O)c([N+](=O)[O-])c1O | 260 | Active |  | Active | 28 |  |  | Active | Active | Active | Active | 81 |
| NC(=O)C1(NC(=O)[C@H](CCCNC(=O)c2cccc(OCC(=O)O)c2)NC(=O)c2ccc(Oc3ccccc3)cc2)CCS(=O)(=O)CC1 | 170 | Active |  | Active | 570 |  |  | Active | Active | Active | Active | 1020 |
| NC(=O)c1cccc(OCC(=O)O)c1 | 2600 | Active |  | Active | 760 |  |  | Active | Active | Active | Active | 2600 |
| O=C(O)COc1cccc(C(=O)O)c1 | 1300 | Active |  | Active | 210 |  |  | Active | Active | Active | Active | 550 |
